Data taken from ChEMBL document CHEMBL1275546, “Use of gyrase resistance mutants to guide selection of 8-methoxy-quinazoline-2,4-diones” (2008).
In brackets after ≈: the same amount, converted by molar mass. Activity calls are given as the source filed them. The calls are words filed in the database; no cut-off is given here.

Assays:
Escherichia coli [1] = assay: Ratio of MIC for Escherichia coli K-12 KD2934 harboring gyrB K447E mutant gene to MIC for Escherichia coli K-12 KD1397 harboring wild type gyrB gene; format: functional
Outline: (§1)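 Isogenic E. coli K-12 tolC::Tn10 strains made by P1 transduction. Each grown in LB to mid-exponential phase, diluted to 10^{4-5} CFU/ml in LB tubes with drug, incubated overnight at 37°C. MIC = lowest concentration blocking visible growth. Ratio = mutant MIC divided by KD1397 (gyr+) MIC.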

Escherichia coli [2] = assay: Ratio of MIC for Escherichia coli K-12 KD2932 harboring gyrB D426N mutant gene to MIC for Escherichia coli K-12 KD1397 harboring wild type gyrB gene; format: functional; outline: as §1
Escherichia coli [3] = assay: Bactericidal activity against wild type Escherichia coli K-12 KD1397 at 10 times MIC; format: functional
Outline: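 Exponentially growing E. coli K-12 (tolC-deficient via Tn10, gyr+) in LB at 37°C was exposed to drug at 10× the MIC for the indicated times. Aliquots were diluted and plated on drug-free agar to count CFU. Survival is expressed as the fraction of CFU present when drug was added. MIC came from overnight broth tubes inoculated at 10^4-5 CFU/ml and read by eye.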

Escherichia coli [4] = assay: Ratio of MIC for Escherichia coli K-12 KD2862 harboring gyrA S83L mutant gene to MIC for Escherichia coli K-12 KD1397 harboring wild type gyrA gene; format: functional; outline: as §1
Escherichia coli [5] = assay: Ratio of MIC for Escherichia coli K-12 KD2864 harboring gyrA A84P mutant gene to MIC for Escherichia coli K-12 KD1397 harboring wild type gyrA gene; format: functional; outline: as §1
Escherichia coli [6] = assay: Ratio of MIC for Escherichia coli K-12 KD2876 harboring gyrA S83W mutant gene to MIC for Escherichia coli K-12 KD1397 harboring wild type gyrA gene; format: functional; outline: as §1
Escherichia coli [7] = assay: Ratio of MIC for Escherichia coli K-12 KD2878 harboring gyrA A67S mutant gene to MIC for Escherichia coli K-12 KD1397 harboring wild type gyrA gene; format: functional; outline: as §1
Escherichia coli [8] = assay: Ratio of MIC for Escherichia coli K-12 KD2880 harboring gyrA D87Y mutant gene to MIC for Escherichia coli K-12 KD1397 harboring wild type gyrA gene; format: functional; outline: as §1
Escherichia coli [9] = assay: Ratio of MIC for Escherichia coli K-12 KD2882 harboring gyrA G81C mutant gene to MIC for Escherichia coli K-12 KD1397 harboring wild type gyrA gene; format: functional; outline: as §1
Escherichia coli [10] = assay: Ratio of MIC for Escherichia coli K-12 KD2884 harboring gyrA A106H mutant gene to MIC for Escherichia coli K-12 KD1397 harboring wild type gyrA gene; format: functional; outline: as §1
Escherichia coli [11] = assay: Ratio of MIC for Escherichia coli K-12 KD2886 harboring gyrA A51V mutant gene to MIC for Escherichia coli K-12 KD1397 harboring wild type gyrA gene; format: functional; outline: as §1
Escherichia coli [12] = assay: Ratio of MIC for Escherichia coli K-12 KD2955 harboring gyrA D82A mutant gene to MIC for Escherichia coli K-12 KD1397 harboring wild type gyrA gene; format: functional; outline: as §1
Escherichia coli [13] = assay: Ratio of MIC for Escherichia coli K-12 KD2866 harboring gyrA D87Y mutant gene to MIC for Escherichia coli K-12 KD1397 harboring wild type gyrA gene
Escherichia coli [14] = assay: Antibacterial activity against wild type Escherichia coli K-12 KD1397 harboring gyr gene; format: functional
Outline: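 Broth MIC: E. coli K-12 tolC::Tn10 strain grown in LB to mid-exponential phase, diluted to 10^4-5 CFU/ml in tubes of LB containing drug, incubated overnight at 37°C; MIC = lowest concentration blocking visible growth.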

Escherichia coli [15] = assay: Bactericidal activity against wild type Escherichia coli K-12 KD1397 at 10 times MIC after 2 hrs; format: functional, organism-based
Outline: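 Wild-type KD1397 (tolC-deficient), exponential-phase LB culture, exposed to drug at 10× MIC for timed intervals or for 2 h. Samples diluted and plated on drug-free agar for CFU counts. Survival given as fraction of CFU at drug addition.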

Escherichia coli [16] = assay: Bactericidal activity against Escherichia coli K-12 KD2866 harboring gyrA D87Y mutant gene assessed as bacterial count at 10 times MIC; format: functional, organism-based
Escherichia coli [17] = assay: Bactericidal activity against Escherichia coli K-12 […] harboring gyrA D87Y mutant gene assessed as bacterial count at 10 times MIC after 2 hrs; format: functional, organism-based

SMILES: CCC1CN(c2c(F)cc3c(=O)c(C(=O)O)cn(C4CC4)c3c2OC)CCN1 (stereo not drawn)
- Ratio (Escherichia coli [1]): <1
- Ratio (Escherichia coli [2]): 2
- Activity (Escherichia coli [3]): Active
- fold change (FC) (Escherichia coli [3]): 2

SMILES: COc1c(N2C[C@@H]3CCCN[C@@H]3C2)c(F)cc2c(=O)c(C(=O)O)cn(C3CC3)c12 [MOXIFLOXACIN]
- Ratio (Escherichia coli [1]): <1
- Ratio (Escherichia coli [2]): 2

SMILES: COc1c(N2CC[C@H](N)C2)c(F)cc2c(=O)n(N)c(=O)n(C3CC3)c12
- Ratio (Escherichia coli [1]): <1
- Ratio (Escherichia coli [2]): 1
- Ratio (Escherichia coli [4]): 1
- Ratio (Escherichia coli [5]): 1
- Ratio (Escherichia coli [6]): 1
- Ratio (Escherichia coli [7]): 1
- Ratio (Escherichia coli [8]): 1
- Ratio (Escherichia coli [9]): 1
- Ratio (Escherichia coli [10]): 1
- Ratio (Escherichia coli [11]): 1
- Ratio (Escherichia coli [12]): 1
- Ratio (Escherichia coli [13]): 1

SMILES: CCC1CN(c2c(F)cc3c(=O)n(N)c(=O)n(C4CC4)c3c2OC)CCN1 (stereo not drawn)
- Ratio (Escherichia coli [1]): <1
- Ratio (Escherichia coli [2]): 1

SMILES: COc1c(N2C[C@@H]3CCCN[C@@H]3C2)c(F)cc2c(=O)[nH]c(=O)n(C3CC3)c12
- Ratio (Escherichia coli [1]): <1
- Ratio (Escherichia coli [2]): 1

SMILES: COc1c(N2CC[C@H](N)C2)c(F)cc2c(=O)c(C(=O)O)cn(C3CC3)c12
- Ratio (Escherichia coli [1]): >1
- Ratio (Escherichia coli [2]): 2
- MIC (Escherichia coli [14]): 0.016 µg/mL (≈ 0.0443 µM)

SMILES: COc1c(N2CC[C@@H](CN)C2)c(F)cc2c(=O)[nH]c(=O)n(C3CC3)c12
- Ratio (Escherichia coli [1]): <1
- Ratio (Escherichia coli [2]): <1

SMILES: CCC1CN(c2c(F)cc3c(=O)[nH]c(=O)n(C4CC4)c3c2OC)CCN1 (stereo not drawn)
- Ratio (Escherichia coli [1]): <1
- Ratio (Escherichia coli [2]): 1

SMILES: COc1c(N2CC[C@H](N)C2)c(F)cc2c(=O)[nH]c(=O)n(C3CC3)c12
- Ratio (Escherichia coli [1]): <1
- Ratio (Escherichia coli [2]): 1

SMILES: COc1c(N2C[C@@H]3CCCN[C@@H]3C2)c(F)cc2c(=O)n(N)c(=O)n(C3CC3)c12
- Ratio (Escherichia coli [1]): <1
- Ratio (Escherichia coli [2]): 1
- Activity (Escherichia coli [15]): inactive
- Ratio (Escherichia coli [4]): 1
- Ratio (Escherichia coli [5]): 1
- Ratio (Escherichia coli [6]): 1
- Ratio (Escherichia coli [7]): 1
- Ratio (Escherichia coli [8]): 1
- Ratio (Escherichia coli [9]): 1
- Ratio (Escherichia coli [10]): 1
- Ratio (Escherichia coli [11]): 1
- Ratio (Escherichia coli [12]): 1
- Ratio (Escherichia coli [13]): 1

SMILES: COc1c(N2CC[C@@H](CN)C2)c(F)cc2c(=O)c(C(=O)O)cn(C3CC3)c12
- Ratio (Escherichia coli [1]): >1
- Ratio (Escherichia coli [2]): 2
- MIC (Escherichia coli [14]): 0.004 µg/mL (≈ 0.0107 µM)

SMILES: COc1c(N2CC[C@@H](CN)C2)c(F)cc2c(=O)n(N)c(=O)n(C3CC3)c12
- Ratio (Escherichia coli [1]): <1
- Ratio (Escherichia coli [2]): <1
- MIC (Escherichia coli [14]): 0.7 µg/mL (≈ 1.93 µM)
- Activity (Escherichia coli [3]): Active
- Activity (Escherichia coli [16]): Active
- Activity (Escherichia coli [17]): Active
- Ratio (Escherichia coli [4]): 1
- Ratio (Escherichia coli [5]): 1
- Ratio (Escherichia coli [6]): 1
- Ratio (Escherichia coli [7]): 1
- Ratio (Escherichia coli [8]): 1
- Ratio (Escherichia coli [9]): 1
- Ratio (Escherichia coli [10]): 1
- Ratio (Escherichia coli [11]): 1
- Ratio (Escherichia coli [12]): 1
- Ratio (Escherichia coli [13]): 1
